Measurements published in ChEMBL document CHEMBL5712081, “Signaling function of PRC2 is essential for TCR-driven T cell responses” (J Exp Med, 2018).
pIC50: −log10 of the molar value. Calls of active or inactive are those of the source. No cut-off for these calls is given here.

Key:
CD4+ T cell [1] = experiment: Down-regulation of Erk phosphorylation in TCR-triggered human CD4+ T cell by Western blotting analysis; format: functional, cell-based
Procedure, shortened: (§1)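 Purified CD4+ T cells in DMSO or inhibitor were coated with 10 μg/ml anti-CD3 and 2.5 μg/ml anti-CD28 on ice for 20 min. They were cross-linked with 20 μg/ml anti-hamster IgG for 2 or 10 min at 37°C, then lysed in 0.5% NP-40 buffer. pErk1/2 (T202/Y204) was read by Western blot and normalized to total Erk. Three independent experiments.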

[2] = molecular target: Histone-lysine N-methyltransferase EZH2 (Homo sapiens) (UniProt Q15910); experiment: Inhibition of EZH2 (unknown origin) at 45 nM
Histone-lysine N-methyltransferase EZH2 (Homo sapiens), sequence (Q15910 whole entry, looked up): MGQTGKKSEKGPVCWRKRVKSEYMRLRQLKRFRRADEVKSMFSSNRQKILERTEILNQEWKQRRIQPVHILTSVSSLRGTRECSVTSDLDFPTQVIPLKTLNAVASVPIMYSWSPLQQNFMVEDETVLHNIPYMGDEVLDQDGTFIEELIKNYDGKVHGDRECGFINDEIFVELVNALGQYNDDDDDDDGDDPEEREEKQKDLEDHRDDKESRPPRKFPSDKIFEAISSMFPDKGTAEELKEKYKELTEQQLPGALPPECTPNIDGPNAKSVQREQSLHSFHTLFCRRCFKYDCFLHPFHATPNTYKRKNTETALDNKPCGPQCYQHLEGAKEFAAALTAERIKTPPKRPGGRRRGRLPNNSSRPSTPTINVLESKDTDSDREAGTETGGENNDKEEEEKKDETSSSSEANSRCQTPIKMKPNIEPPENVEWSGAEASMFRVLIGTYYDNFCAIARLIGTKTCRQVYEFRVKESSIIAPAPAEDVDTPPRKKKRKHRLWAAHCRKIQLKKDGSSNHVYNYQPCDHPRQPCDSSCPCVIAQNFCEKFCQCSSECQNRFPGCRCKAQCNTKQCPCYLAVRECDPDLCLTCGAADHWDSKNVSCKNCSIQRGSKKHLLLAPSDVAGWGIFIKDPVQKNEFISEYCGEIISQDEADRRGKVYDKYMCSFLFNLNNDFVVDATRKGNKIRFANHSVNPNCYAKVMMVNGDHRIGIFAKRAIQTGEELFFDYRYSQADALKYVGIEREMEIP

[3] = molecular target: T1, Histone-lysine N-methyltransferase EZH1 (Homo sapiens) (UniProt Q92800); experiment: Inhibition of EZH1 (unknown origin) at 2 nM
T1 sequence (whole entry): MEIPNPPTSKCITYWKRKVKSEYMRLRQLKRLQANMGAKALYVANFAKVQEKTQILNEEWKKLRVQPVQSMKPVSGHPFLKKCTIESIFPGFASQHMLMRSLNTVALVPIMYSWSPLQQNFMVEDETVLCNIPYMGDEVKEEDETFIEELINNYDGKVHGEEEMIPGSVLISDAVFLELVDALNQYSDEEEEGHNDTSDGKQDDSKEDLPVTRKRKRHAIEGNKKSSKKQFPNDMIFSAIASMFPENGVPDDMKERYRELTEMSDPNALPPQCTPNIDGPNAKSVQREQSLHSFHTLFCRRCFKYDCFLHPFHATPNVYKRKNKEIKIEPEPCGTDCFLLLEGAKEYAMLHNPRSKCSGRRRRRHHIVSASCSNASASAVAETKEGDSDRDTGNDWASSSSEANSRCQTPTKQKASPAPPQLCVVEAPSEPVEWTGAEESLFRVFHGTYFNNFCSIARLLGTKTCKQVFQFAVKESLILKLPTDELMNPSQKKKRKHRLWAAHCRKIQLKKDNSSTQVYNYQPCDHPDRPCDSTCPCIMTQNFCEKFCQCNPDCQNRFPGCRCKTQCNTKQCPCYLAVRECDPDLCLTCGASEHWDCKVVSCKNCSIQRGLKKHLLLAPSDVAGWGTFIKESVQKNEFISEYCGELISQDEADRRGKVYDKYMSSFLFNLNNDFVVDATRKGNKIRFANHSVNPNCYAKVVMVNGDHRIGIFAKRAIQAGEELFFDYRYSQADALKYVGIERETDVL

CD4+ T cell [4] = experiment: Effect on Erk phosphorylation in TCR-triggered human CD4+ T cell at 10 uM by Western blotting analysis; format: functional, cell-based; procedure, shortened: as §1
CD4+ T cell [5] = experiment: Down-regulation of Mek1/2 at S217/221 phosphorylation in TCR-triggered human CD4+ T cell at 10 uM by Western blotting analysis; format: functional, cell-based
Procedure, shortened: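 CD4+ T cells in DMSO or 10 µM inhibitor were stimulated with anti-CD3 plus anti-CD28 antibodies. pMek1/2 (S217/221) was measured by Western blot and normalized to total Mek1. Three independent experiments.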

CD4+ T cell [6] = experiment: Down-regulation of Erk phosphorylation in human CD4+ T cell upto 50 uM by Western blotting analysis; format: functional, cell-based; procedure, shortened: as §1
[7] = molecular target: T1, Histone-lysine N-methyltransferase EZH1 (Homo sapiens); experiment: Inhibition of Ezh1 in human CD4+ T cell by mass spectrometry analysis; format: cell-based
Mus musculus [8] = experiment: Antiinflammatory activity in Foxp3-DTR expressing C57BL/6 autoimmune mouse model assessed as decrease in granulocytes at 150 mg/kg after 8 days of Dtx treatment for 5 days; format: functional, organism-based; conditions: time 5.0 day
Procedure, shortened: (§2)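 Foxp3-DTR mice were depleted of Treg cells by DTx injection. They received 150 mg/kg inhibitor either together with DTx or starting on day 8 after DTx began. Total cells and T cells, B cells, granulocytes and macrophages in secondary lymphoid organs were counted.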

Mus musculus [9] = experiment: Protection against Foxp3-DTR expressing C57BL/6 autoimmune mouse model assessed as reversal of splenomegaly at 150 mg/kg after 8 days of Dtx treatment for 5 days; format: functional, organism-based; conditions: time 5.0 day
Procedure, shortened: (§3)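 Foxp3-DTR mice were given DTx to deplete Treg cells, with 150 mg/kg inhibitor either at the same time or from day 8 onward. Splenic Foxp3+ Treg frequency was measured, spleen and lymph node size was photographed, and total lymphoid cells in lymph nodes were counted per mouse.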

Mus musculus [10] = experiment: Protection activity against Foxp3-DTR expressing C57BL/6 autoimmune mouse model assessed as decrease in number of Ki67+ cells at 150 mg/kg after 8 days of Dtx treatment for 5 days; format: functional, organism-based; conditions: time 5.0 day
Procedure, shortened: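 Foxp3-DTR mice were given DTx, and 150 mg/kg inhibitor was started on day 8 after DTx initiation. Ki67+ dividing CD19+ B, CD4+ and CD8+ T cells in lymph nodes were measured per mouse. Two experiments, n = 4–15, unpaired Student's t test.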

CD4+ T cell [11] = experiment: Down-regulation of Erk phosphorylation in human CD4+ T cell upto 50 uM in the presence of PMA by Western blotting analysis; format: functional, cell-based
Procedure, shortened: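 Purified CD4+ T cells in DMSO or inhibitor were given prewarmed medium with 5 ng/ml PMA for 10 min at 37°C and lysed in 0.5% NP-40 buffer. pErk1/2 (T202/Y204) was detected by Western blot and normalized to total Erk1/2. Three independent experiments.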

Mus musculus [12] = experiment: Protection against Foxp3-DTR expressing C57BL/6 autoimmune mouse model assessed as prevention of regulatory t cell depletion at 150 mg/kg after 8 days of Dtx treatment for 5 days; format: functional, organism-based; conditions: time 5.0 day; procedure, shortened: as §3
Mus musculus [13] = experiment: Antiinflammatory activity in Foxp3-DTR expressing C57BL/6 autoimmune mouse model assessed as decrease in macrophages at 150 mg/kg after 8 days of Dtx treatment for 5 days; format: functional, organism-based; conditions: time 5.0 day; procedure, shortened: as §2
Mus musculus [14] = experiment: Antiinflammatory activity in Foxp3-DTR expressing C57BL/6 autoimmune mouse model assessed as decrease in T-cells at 150 mg/kg after 8 days of Dtx treatment for 5 days; format: functional, organism-based; conditions: time 5.0 day; procedure, shortened: as §2
CD4+ T cell [15] = experiment: Anti-proliferative activity against TCR induced mouse CD4+ T cell
[16] = molecular target: T2, Histone-lysine N-methyltransferase EZH1 (Homo sapiens, UniProt Q92800); experiment: Inhibition of human EZH1
T2 sequence (Q92800 whole entry): T1 sequence (whole entry)

CD4+ T cell [17] = experiment: Downregulation of Erk phosphorylation in TCR-triggered human CD4+ T cell at 10 uM by Western blotting analysis; format: functional, cell-based; procedure, shortened: as §1
Mus musculus [18] = experiment: Antiinflammatory activity in Foxp3-DTR expressing C57BL/6 autoimmune mouse model assessed as decrease in B-cells at 150 mg/kg after 8 days of Dtx treatment for 5 days; format: functional, organism-based; conditions: time 5.0 day; procedure, shortened: as §2

| Compound | Activity (CD4+ T cell [1]) | inhibition [2] | inhibition [3] | Activity (CD4+ T cell [4]) | Activity (CD4+ T cell [5]) | Activity (CD4+ T cell [6]) | inhibition [7] | Activity (Mus musculus [8]) | Activity (Mus musculus [9]) | Activity (Mus musculus [10]) | Activity (CD4+ T cell [11]) | Activity (Mus musculus [12]) | Activity (Mus musculus [13]) | Activity (Mus musculus [14]) | Activity (CD4+ T cell [15]) | pIC50 [16] | Activity (CD4+ T cell [17]) | Activity (Mus musculus [18]) |
| --- | --- | --- | --- | --- | --- | --- | --- | --- | --- | --- | --- | --- | --- | --- | --- | --- | --- | --- |
| CCCc1cc(C)n(C)c(=O)c1CN(C)C(=O)c1cc(-c2ccc(N3CCN(C(C)C)CC3)nc2)cc2c1cnn2C(C)C | inactive | – | – | – | – | – | – | – | – | – | – | – | – | – | – | – | – | – |
| CCCc1cc(C)[nH]c(=O)c1CNC(=O)c1cc(-c2ccc(N3CCN(C(C)C)CC3)nc2)cc2c1cnn2C(C)C | Active | Active | Active | Active | Active | – | – | – | – | – | – | – | – | – | – | – | – | – |
| Cc1cc(C)c(CNC(=O)c2cc(-c3ccc(N4CCN(C)CC4)nc3)cc3c2c(C)cn3C(C)C)c(=O)[nH]1 | – | – | – | – | – | Active | Active | Active | Active | Active | inactive | Active | Active | Active | Active | 6.20 | Active | Active |
